Hits are enriched below; roughly 3.7% of the tested compounds scored in any of these assays.
KCNK9 inh = human KCNK9 channel inhibition | HEK293 KCNK9, FluxOR thallium flux fluorescence; hits give low values | hit rate 1.2% among 310,000 | B-score at 10 µM | Q9NPC2;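 active = ratio B-score over 3 SD below the library mean, with starting fluorescence within 5 SD of its mean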;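 also: negative B-score means less thallium flux so channel inhibition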
hERG rescue = hERG (human) protection from proarrhythmic block; Q12809; CHO-hERG, FluxOR thallium flux, dofetilide IC70 present; activation (rescue from dofetilide block), less the hit threshold, % at 10 µM; hit rate 0.51% among 310,000; AID 1511;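 active = activation above the mean of controls blocked by dofetilide plus 5 SD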;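 also: thallium influx through hERG after potassium depolarization seen as dye fluorescence rise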
KCNQ1 pot = human KCNQ1 channel potentiation or activation; CHO-K1 KCNQ1, thallium flux FluxOR fluorescence; hits give high values; B-score at 10 µM; hit rate 0.35% among 310,000; AID 2648;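 active = fluorescence ratio B-score, a plate-corrected score, at least three library SD, with initial intensity B-score within 5 SD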
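Assay system: stable KCNQ1 CHO-K1 line; medium: assay buffer, equal DMSO in all wells; timing: 90 min dye loading and 20 min compound exposure, both at room temperature; technique: kinetic FluxOR thallium fluorescence, 10-s 1-Hz baseline, 110-s post-stimulus read; read-out basis: B score of baseline-normalized fluorescence ratio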
KCNK3 block = human KCNK3 channel inhibition, primary screen; hit rate 0.84% among 340,000; CHO-KCNK3 thallium flux, FluxOR fluorescence; hits give low values; O14649; B-score at 10 µM;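 active = B-score under library mean minus 4 SD, starting fluorescence ratio at most library mean plus 5 SD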;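 also: more negative B-score means stronger inhibition of thallium flux through KCNK3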
Kir21 block = Kir2.1 (mouse) channel inhibition | P35561 | HEK293-Kir2.1, FluxOR thallium flux fluorescence; hits give low values | B-score at 10 µM | hit rate 0.85% among 310,000;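 active = fluorescence ratio B-score at or below minus 3 SD of library scores, with starting-brightness B-score within 2 SD, cut at about -4.2 in these data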;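 also: channel flux triggered by added potassium and thallium sulfate stimulus; B-score of peak minus minimum fluorescence over baseline after thallium stimulus; more negative B-score means stronger Kir2.1 block with less thallium influx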
KCNQ1 inh = human KCNQ1 channel inhibition; P51787; CHO-K1 KCNQ1, FluxOR thallium flux fluorescence; hits give high values; B-score at 10 µM; hit rate 1.3% among 310,000; AID 2642;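 active = compounds whose thallium flux B-score, printed positive for inhibition, exceeds three library SD while starting fluorescence stays within three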;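 also: channel opened by potassium depolarization with thallium stimulus after 20 min compound exposure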
Starred values were filed as active, the others as inactive.

For CC(Sc1nc2ccccc2s1)C(=O)N(C)Cc1ccccc1 (stereo unspecified) the results were KCNK9 inh inactive, hERG rescue -7.1, KCNQ1 pot inactive, KCNK3 block inactive, Kir21 block -4.21* and KCNQ1 inh inactive.
For CCOc1cc(CNc2ccccc2)cc(Br)c1OCc1ccccc1F the results were KCNK9 inh -7.64*, hERG rescue -6.3, KCNQ1 pot inactive, KCNK3 block inactive, Kir21 block -0.02 and KCNQ1 inh inactive.
For Cc1ccc(C2(CCNCc3ccco3)CCOC(C(C)C)C2)cc1 (stereo unspecified) the results were KCNK9 inh inactive, hERG rescue -8.1, KCNQ1 pot inactive, KCNK3 block inactive, Kir21 block -4.28* and KCNQ1 inh inactive.
`CCCCC(NC(=O)CCc1c(C)c2cc3c4c(oc3c(C)c2oc1=O)CCCC4)C(=O)O` (stereo unspecified) gave KCNK9 inh inactive, hERG rescue -12.0, KCNQ1 pot inactive, KCNK3 block inactive, Kir21 block 1 and KCNQ1 inh inactive.
CC1CCCC(NC(=O)C2CCN(S(=O)(=O)c3cccc4nonc34)CC2)C1C (stereo unspecified) was read as KCNK9 inh inactive, hERG rescue -7.4, KCNQ1 pot inactive, KCNK3 block inactive, Kir21 block 0.83 and KCNQ1 inh inactive.
`CCOC(=O)C1=C(C)N(c2ccccc2)C(=O)/C1=C\c1ccco1` gave KCNK9 inh inactive, hERG rescue -10.2, KCNQ1 pot inactive, KCNK3 block inactive, Kir21 block 1.05 and KCNQ1 inh inactive.
Screening CCCCN(C)CCCNC(=O)C1CCC(CNS(=O)(=O)c2c(C)cc(C)cc2C)CC1 (stereo unspecified) returned KCNK9 inh inactive, hERG rescue -4.6, KCNQ1 pot inactive, KCNK3 block inactive, Kir21 block 1.89 and KCNQ1 inh inactive.
Screening CCCCOC(=O)c1ccc(NC(=S)NC(=O)c2ccco2)cc1 returned KCNK9 inh inactive, hERG rescue -0.2, KCNQ1 pot 11*, KCNK3 block inactive, Kir21 block -1.16 and KCNQ1 inh inactive.
CC(C)(C)C(=O)NCCCc1nc2ccccc2n1CCCOc1ccc(Cl)cc1 was read as KCNK9 inh -7.32*, hERG rescue -9.5, KCNQ1 pot inactive, KCNK3 block inactive, Kir21 block -2.49 and KCNQ1 inh inactive.
`CCC(C(=O)NCCCN1CCN(CCCNC(=O)C(CC)c2ccccc2)CC1)c1ccccc1` (stereo unspecified) gave KCNK9 inh inactive, hERG rescue 4.9*, KCNQ1 pot inactive, KCNK3 block inactive, Kir21 block -0.27 and KCNQ1 inh inactive.
For Cc1ccc(C(C)C)c(OCCNCc2ccccc2)c1 the results were KCNK9 inh inactive, hERG rescue -10.6, KCNQ1 pot inactive, KCNK3 block inactive, Kir21 block -8.84* and KCNQ1 inh inactive.
For O=c1c2ccccc2c(C=NCc2ccccn2)c(O)n1-c1ccccc1Cl the results were KCNK9 inh inactive, hERG rescue 8.0*, KCNQ1 pot inactive, KCNK3 block inactive, Kir21 block -0.33 and KCNQ1 inh inactive.
COc1ccc(CN(C)CC2CCCN(CCc3ccc(Cl)cc3)C2)cc1OC (stereo unspecified) was read as KCNK9 inh inactive, hERG rescue -5.2, KCNQ1 pot inactive, KCNK3 block inactive, Kir21 block -6.25 and KCNQ1 inh inactive.
For COc1ccc(C(=O)NC(=S)Nc2cccnc2)cc1Cl the results were KCNK9 inh inactive, hERG rescue -2.1, KCNQ1 pot inactive, KCNK3 block inactive, Kir21 block 0.01 and KCNQ1 inh inactive.
`O=C(CCCc1nc(-c2ccc(Cl)cc2)no1)NC1CCCC1` gave KCNK9 inh inactive, hERG rescue -7.7, KCNQ1 pot inactive, KCNK3 block inactive, Kir21 block -4.32* and KCNQ1 inh inactive.
`CCN1C(=O)C(CC(=O)Nc2ccc(OC)cc2)N(CCc2ccccc2F)C1=S` (stereo unspecified) gave KCNK9 inh inactive, hERG rescue -10.8, KCNQ1 pot inactive, KCNK3 block inactive, Kir21 block 0 and KCNQ1 inh inactive.
For CCSc1nnc([C@H](Cc2ccccc2)NC(=O)OC(C)(C)C)o1 the results were KCNK9 inh inactive, hERG rescue -13.3, KCNQ1 pot inactive, KCNK3 block inactive, Kir21 block -0.41 and KCNQ1 inh inactive.
`O=C(NNC(=O)c1ccc([N+](=O)[O-])cc1C(=O)O)c1ccncc1` gave KCNK9 inh inactive, hERG rescue -4.1, KCNQ1 pot inactive, KCNK3 block inactive, Kir21 block 0.05 and KCNQ1 inh inactive.
`CCN(CC)c1nc2ccccc2nc1C(C#N)C(=O)NCCCOC` (stereo unspecified) gave KCNK9 inh inactive, hERG rescue -4.4, KCNQ1 pot inactive, KCNK3 block inactive, Kir21 block 0.4 and KCNQ1 inh inactive.
For CCC(C)c1ccccc1NC(=O)c1cccc(-n2cnnn2)c1 (stereo unspecified) the results were KCNK3 block inactive.
Screening COc1ccccc1C(=O)NCCC(=O)Nc1ncccc1O returned KCNK9 inh inactive, hERG rescue -12.0, KCNQ1 pot inactive, KCNK3 block inactive, Kir21 block 0.55 and KCNQ1 inh inactive.
CC(C)c1nc(SCC(=O)Nc2ccc([N+](=O)[O-])cc2Br)n[nH]1 was read as KCNK9 inh inactive, hERG rescue 8.6*, KCNQ1 pot inactive, KCNK3 block inactive, Kir21 block -1.53 and KCNQ1 inh inactive.
For Cc1ccc2nc(SCCCCOc3ccccc3)[nH]c2c1 the results were KCNK9 inh inactive, hERG rescue -2.4, KCNQ1 pot inactive, KCNK3 block -9.92*, Kir21 block -0.15 and KCNQ1 inh inactive.
N#Cc1nc(Cc2cccc3ccccc23)oc1NCC1CCCO1 (stereo unspecified) was read as KCNK9 inh inactive, hERG rescue -12.5, KCNQ1 pot inactive, KCNK3 block inactive, Kir21 block -3.75 and KCNQ1 inh inactive.
`Cc1cc(C)n(-c2c(C)[nH]c3ccccc23)n1` gave KCNK9 inh inactive, hERG rescue -3.8, KCNQ1 pot inactive, KCNK3 block inactive, Kir21 block -4.21* and KCNQ1 inh inactive.
CCOc1ccc(S(=O)(=O)/N=C(/Nc2ccc(C)c(S(=O)(=O)N3CCOCC3)c2)c2ccccc2)cc1 was read as KCNK3 block inactive.
Screening CN(CCc1ccccc1)C(=O)c1ccc(NC(=O)Cc2ccc(NC(=O)C3CCN(C(=O)C4CCC4)CC3)cc2)cc1 returned KCNK3 block inactive.
CC(C)CCOP(=O)(c1ccccc1)c1ccccc1 was read as KCNK9 inh -6.75*, hERG rescue -7.3, KCNQ1 pot inactive, KCNK3 block inactive, Kir21 block -1.32 and KCNQ1 inh inactive.
Cc1cc(C)n(C(=O)c2cc([N+](=O)[O-])cc([N+](=O)[O-])c2)n1 was read as KCNK9 inh inactive, hERG rescue -14.7, KCNQ1 pot inactive, KCNK3 block inactive, Kir21 block -1.38 and KCNQ1 inh inactive.
